Test results from ChEMBL document CHEMBL2331219, “Synthesis and anti-Candida activity of novel 2-hydrazino-1,3-thiazole derivatives” (Bioorg Med Chem Lett, 2013).
≈ marks a conversion by molar mass, not a printed value.

Key:
[1] = system: Candida parapsilosis; experiment: Antifungal activity against anidulafungin-resistant Candida parapsilosis isolate 22019 assessed as growth inhibition after 24 to 48 hrs by CLSI microbroth dilution method; format: functional; settings: Lodderomyces parapsilosis
Outline: (§1)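 Microbroth dilution per CLSI M27-A3. Isolates subcultured for purity, incubated at 35 °C; five colonies >1 mm suspended in saline, adjusted to 0.5 × 10³ to 2.5 × 10³ in RPMI 1640 buffered to pH 7.0 with 0.165 M MOPS. Compounds diluted in RPMI to final […]. Read visually after 24 h and 48 h at 35 °C; MIC judged by turbidity against drug-free growth control.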

[2] = system: Nakaseomyces glabratus; experiment: Antifungal activity against voriconazole-resistant Candida glabrata clinical isolate 724 assessed as growth inhibition after 24 to 48 hrs by CLSI microbroth dilution method; format: functional; outline: as §1
[3] = system: Candida albicans; experiment: Antifungal activity against fluconazole-resistant Candida albicans clinical isolate 5.O.A assessed as growth inhibition after 24 to 48 hrs by CLSI microbroth dilution method; format: functional; outline: as §1
[4] = system: Candida parapsilosis; experiment: Antifungal activity against anidulafungin-resistant Candida parapsilosis ANF8 assessed as growth inhibition after 24 to 48 hrs by CLSI microbroth dilution method; format: functional; settings: Lodderomyces parapsilosis; outline: as §1
[5] = system: Candida albicans; experiment: Antifungal activity against azole-resistant Candida albicans clinical isolate 7.O.A assessed as growth inhibition after 24 to 48 hrs by CLSI microbroth dilution method; format: functional; outline: as §1
[6] = system: Nakaseomyces glabratus; experiment: Antifungal activity against fluconazole-resistant Candida glabrata isolate 6258 assessed as growth inhibition after 24 to 48 hrs by CLSI microbroth dilution method; format: functional; outline: as §1
[7] = system: Candida albicans; experiment: Antifungal activity against caspofungin-resistant Candida albicans assessed as growth inhibition after 24 to 48 hrs by CLSI microbroth dilution method
[8] = system: Nakaseomyces glabratus; experiment: Antifungal activity against voriconazole-resistant Candida glabrata clinical isolate 730 assessed as growth inhibition after 24 to 48 hrs by CLSI microbroth dilution method; format: functional; outline: as §1
[9] = Cytotoxicity against mouse NIH/3T3 cells assessed as cell viability at 1 ug/mL after 24 hrs by MTT assay relative to control; format: cell-based, NIH3T3; settings: read-out: Activity
Outline: (§2)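 NIH/3T3 fibroblasts kept in DMEM with 10% fetal calf serum, penicillin/streptomycin, 37 °C, 5% CO2. Cells seeded at 2 × 10⁴ cells/mL, grown 24 h, then given compound (DMSO stock diluted in medium, final DMSO <0.1%) for 24 h. MTT at 0.5 mg/mL final added for 4 h, formazan dissolved in DMSO, absorbance read at 540 nm. Triplicate wells, mean ± SD, assay run twice.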

[10] = Cytotoxicity against mouse NIH/3T3 cells assessed as cell viability at 0.5 ug/mL after 24 hrs by MTT assay relative to control; format: cell-based, NIH3T3; settings: read-out: Activity; outline: as §2
[11] = Cytotoxicity against mouse NIH/3T3 cells assessed as cell viability at 62.5 ug/mL after 24 hrs by MTT assay relative to control; format: cell-based, NIH3T3; settings: read-out: Activity; outline: as §2
[12] = Cytotoxicity against mouse NIH/3T3 cells assessed as cell viability at 31.3 ug/mL after 24 hrs by MTT assay relative to control; format: cell-based, NIH3T3; settings: read-out: Activity; outline: as §2
[13] = Aqueous solubility in PBS buffer at pH 7.0; format: physicochemical

| Compound | MIC [1] | MIC [2] | MIC [3] | MIC [4] | MIC [5] | MIC [6] | MIC [7] | MIC [8] | viability at 24 h, 1 ug/mL [9] | viability at 24 h, 0.5 ug/mL [10] | viability at 24 h, 62.5 ug/mL [11] | viability at 24 h, 31.3 ug/mL [12] | solubility [13] |
| --- | --- | --- | --- | --- | --- | --- | --- | --- | --- | --- | --- | --- | --- |
| C[C@@H](c1ncncc1F)[C@](O)(Cn1cncn1)c1ccc(F)cc1F [VORICONAZOLE] | 0.25 µg/mL (≈ 0.716 µM) | 8 µg/mL (≈ 22.9 µM) | 0.25 µg/mL (≈ 0.716 µM) | 0.06 µg/mL (≈ 0.172 µM) | > 16 µg/mL | 2 µg/mL (≈ 5.73 µM) | 0.25 µg/mL (≈ 0.716 µM) | 16 µg/mL (≈ 45.8 µM) | – | – | – | – | – |
| COc1ccc(O)c(-c2csc(N/N=C/c3ccc4ccccc4c3)n2)c1 | > 16 µg/mL | > 16 µg/mL | > 16 µg/mL | > 16 µg/mL | 2 µg/mL (≈ 5.33 µM) | > 16 µg/mL | > 16 µg/mL | > 16 µg/mL | 69.2% | 83.7% | 52.7% | 45.3% | – |
| C/C(=N\Nc1nc([C@@H]2CCCN2C(=O)OCc2ccccc2)cs1)c1ccc2c(c1)CCC2 | > 16 µg/mL | > 16 µg/mL | > 16 µg/mL | > 16 µg/mL | > 16 µg/mL | > 16 µg/mL | > 16 µg/mL | > 16 µg/mL | – | – | – | – | – |
| C[C@@H]1[C@H](O)[C@@H](C)/C=C/C=C/C=C/C=C/C=C/C=C/C=C/[C@H](O[C@@H]2O[C@H](C)[C@@H](O)[C@H](N)[C@@H]2O)C[C@@H]2O[C@](O)(C[C@@H](O)C[C@@H](O)[C@H](O)CC[C@@H](O)C[C@@H](O)CC(=O)O[C@H]1C)C[C@H](O)[C@H]2C(=O)O [AMPHOTERICIN B] | 1 µg/mL (≈ 1.08 µM) | 0.5 µg/mL (≈ 0.541 µM) | 0.5 µg/mL (≈ 0.541 µM) | 0.5 µg/mL (≈ 0.541 µM) | 0.5 µg/mL (≈ 0.541 µM) | 1 µg/mL (≈ 1.08 µM) | 0.5 µg/mL (≈ 0.541 µM) | 1 µg/mL (≈ 1.08 µM) | – | – | – | – | – |
| COc1ccc(O)c(-c2csc(N/N=C/c3ccco3)n2)c1 | > 16 µg/mL | > 16 µg/mL | > 16 µg/mL | > 16 µg/mL | > 16 µg/mL | > 16 µg/mL | > 16 µg/mL | > 16 µg/mL | – | – | – | – | – |
| COc1ccc(O)c(-c2csc(N/N=C(/C)C3CCc4ccccc43)n2)c1 (centres undefined) | > 16 µg/mL | > 16 µg/mL | > 16 µg/mL | > 16 µg/mL | > 16 µg/mL | > 16 µg/mL | > 16 µg/mL | 16 µg/mL (≈ 42.2 µM) | – | – | – | – | < 50 µM |
| COc1ccc(O)c(-c2csc(N/N=C/c3ccc4c(c3)OCO4)n2)c1 | > 16 µg/mL | > 16 µg/mL | > 16 µg/mL | > 16 µg/mL | > 16 µg/mL | > 16 µg/mL | > 16 µg/mL | > 16 µg/mL | – | – | – | – | – |
| C/C(=N\Nc1nc([C@H](Cc2c[nH]c3ccccc23)NC(=O)OCc2ccccc2)cs1)c1ccc2c(c1)CCC2 | 8 µg/mL (≈ 14.6 µM) | > 16 µg/mL | > 16 µg/mL | > 16 µg/mL | > 16 µg/mL | > 16 µg/mL | > 16 µg/mL | 8 µg/mL (≈ 14.6 µM) | – | – | – | – | – |
| COc1ccc(O)c(-c2csc(N/N=C/c3c(-c4ccccc4)nc4scc(C)n34)n2)c1 | > 16 µg/mL | > 16 µg/mL | > 16 µg/mL | 4 µg/mL (≈ 8.67 µM) | > 16 µg/mL | > 16 µg/mL | > 16 µg/mL | 2 µg/mL (≈ 4.33 µM) | 90% | 94.6% | 59.5% | 64.1% | – |
| COc1ccc(O)c(-c2csc(N/N=C/c3cc4ccccc4o3)n2)c1 | > 16 µg/mL | > 16 µg/mL | > 16 µg/mL | > 16 µg/mL | > 16 µg/mL | > 16 µg/mL | > 16 µg/mL | > 16 µg/mL | – | – | – | – | – |
| OC(Cn1cncn1)(Cn1cncn1)c1ccc(F)cc1F [FLUCONAZOLE] | 64 µg/mL (≈ 209 µM) | 64 µg/mL (≈ 209 µM) | 32 µg/mL (≈ 104 µM) | 1 µg/mL (≈ 3.27 µM) | > 64 µg/mL | 16 µg/mL (≈ 52.2 µM) | 0.125 µg/mL (≈ 0.408 µM) | 64 µg/mL (≈ 209 µM) | – | – | – | – | – |
| CC[C@H](C)C[C@H](C)CCCCCCCCC(=O)N[C@H]1C[C@@H](O)[C@@H](NCCN)NC(=O)[C@@H]2[C@@H](O)CCN2C(=O)[C@H]([C@H](O)CCN)NC(=O)[C@H]([C@H](O)[C@@H](O)c2ccc(O)cc2)NC(=O)[C@@H]2C[C@@H](O)CN2C(=O)[C@H]([C@@H](C)O)NC1=O [CASPOFUNGIN] | 0.5 µg/mL (≈ 0.457 µM) | 0.5 µg/mL (≈ 0.457 µM) | 0.5 µg/mL (≈ 0.457 µM) | 8 µg/mL (≈ 7.32 µM) | 0.25 µg/mL (≈ 0.229 µM) | 2 µg/mL (≈ 1.83 µM) | 0.5 µg/mL (≈ 0.457 µM) | 2 µg/mL (≈ 1.83 µM) | – | – | – | – | – |
| COc1ccc(O)c(-c2csc(NN=C3CCCCC3)n2)c1 | 16 µg/mL (≈ 50.4 µM) | > 16 µg/mL | > 16 µg/mL | > 16 µg/mL | > 16 µg/mL | 16 µg/mL (≈ 50.4 µM) | > 16 µg/mL | 8 µg/mL (≈ 25.2 µM) | – | – | – | – | – |
| COc1ccc(O)c(-c2csc(N/N=C/c3cnc4ccccn34)n2)c1 | > 16 µg/mL | > 16 µg/mL | > 16 µg/mL | > 16 µg/mL | > 16 µg/mL | > 16 µg/mL | > 16 µg/mL | > 16 µg/mL | – | – | – | – | – |
| C/C(=N\Nc1nc([C@H](Cc2ccccc2)NC(=O)OCc2ccccc2)cs1)c1ccc2c(c1)CCC2 | > 16 µg/mL | > 16 µg/mL | > 16 µg/mL | > 16 µg/mL | > 16 µg/mL | > 16 µg/mL | > 16 µg/mL | > 16 µg/mL | – | – | – | – | – |
| C/C(=N\Nc1nc([C@@H]2CCCN2)cs1)c1ccc2c(c1)CCC2 | > 16 µg/mL | > 16 µg/mL | > 16 µg/mL | > 16 µg/mL | > 16 µg/mL | > 16 µg/mL | > 16 µg/mL | 16 µg/mL (≈ 49 µM) | – | – | – | – | 900 µM (≈ 294 µg/mL) |
| COc1ccc(O)c(-c2csc(N/N=C/c3cc[nH]c3)n2)c1 | 16 µg/mL (≈ 50.9 µM) | 8 µg/mL (≈ 25.4 µM) | 16 µg/mL (≈ 50.9 µM) | > 16 µg/mL | > 16 µg/mL | > 16 µg/mL | 16 µg/mL (≈ 50.9 µM) | 16 µg/mL (≈ 50.9 µM) | – | – | – | – | – |
| C/C(=N\Nc1nc([C@@H](N)Cc2ccccc2)cs1)c1ccc2c(c1)CCC2 | > 16 µg/mL | > 16 µg/mL | > 16 µg/mL | > 16 µg/mL | > 16 µg/mL | > 16 µg/mL | > 16 µg/mL | > 16 µg/mL | – | – | – | – | 150 µM (≈ 56.5 µg/mL) |
| C/C(=N\Nc1nc([C@H](C)NC(=O)OCc2ccccc2)cs1)c1ccc2c(c1)CCC2 | > 16 µg/mL | > 16 µg/mL | > 16 µg/mL | > 16 µg/mL | > 16 µg/mL | > 16 µg/mL | > 16 µg/mL | > 16 µg/mL | – | – | – | – | – |
| COc1ccc(O)c(-c2csc(N/N=C/c3cnc[nH]3)n2)c1 | > 16 µg/mL | > 16 µg/mL | > 16 µg/mL | > 16 µg/mL | > 16 µg/mL | > 16 µg/mL | > 16 µg/mL | > 16 µg/mL | – | – | – | – | – |
| C/C(=N\Nc1nc([C@H](C)N)cs1)c1ccc2c(c1)CCC2 | 8 µg/mL (≈ 26.6 µM) | 8 µg/mL (≈ 26.6 µM) | > 16 µg/mL | 0.5 µg/mL (≈ 1.66 µM) | > 16 µg/mL | 0.125 µg/mL (≈ 0.416 µM) | 16 µg/mL (≈ 53.3 µM) | 8 µg/mL (≈ 26.6 µM) | 92.6% | 93.6% | 32.4% | 36.2% | 700 µM (≈ 210 µg/mL) |
| CCC(C)n1ncn(-c2ccc(N3CCN(c4ccc(OCC5COC(Cn6cncn6)(c6ccc(Cl)cc6Cl)O5)cc4)CC3)cc2)c1=O (centres undefined) [ITRACONAZOLE] | 0.5 µg/mL (≈ 0.709 µM) | 2 µg/mL (≈ 2.83 µM) | 0.5 µg/mL (≈ 0.709 µM) | 0.03 µg/mL (≈ 0.0425 µM) | > 16 µg/mL | 0.5 µg/mL (≈ 0.709 µM) | 0.03 µg/mL (≈ 0.0425 µM) | 1 µg/mL (≈ 1.42 µM) | – | – | – | – | – |
| COc1ccc(O)c(-c2csc(N/N=C/c3c[nH]c4ccccc34)n2)c1 | > 16 µg/mL | > 16 µg/mL | 0.25 µg/mL (≈ 0.686 µM) | 0.25 µg/mL (≈ 0.686 µM) | 0.5 µg/mL (≈ 1.37 µM) | > 16 µg/mL | 2 µg/mL (≈ 5.49 µM) | 0.5 µg/mL (≈ 1.37 µM) | 80.6% | 91.9% | 50.2% | 70.6% | – |
